Activity calls are given as the source filed them. The calls are words filed in the database; no cut-off is given here.

This is an account of results in ChEMBL document CHEMBL2010782, “Combination of a Beta adrenoceptor modulator and a norepinephrine-serotonin uptake inhibitor for the treatment of obesity” (ACS Med Chem Lett, 2011).

A short description of data set [1]: Tmax in healthy human plasma. The format is ADME, organism-based. The procedure, abridged:
(§1)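 Healthy human volunteers were dosed and plasma concentrations followed over time. Tmax was taken from the plasma profile, and terminal elimination half-life was estimated after a 60-mg dose.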

A short description of data set [2]: Elimination half life in healthy human at 60 mg. Particulars: in vivo, read-out: beta t1/2 (converted). It counts as ADME, organism-based. In short, it runs like this: as §1
The species named for data set [3] is Homo sapiens. The data set can be described thus: Inhibition of sibutramine-induced increase in systolic blood pressure in human at 30 to 300 mg. The format is functional, Artery.
Data set [4] is filed under the species Homo sapiens. In words: Inhibition of sibutramine-induced increase in diastolic blood pressure in human at 30 to 300 mg. It counts as functional, Artery.
For data set [5], the species on record is Homo sapiens. The data set can be described thus: Inhibition of sibutramine-induced increase in heart rate in human at 30 to 300 mg. The format is functional.
The target of data set [6] is T1, Beta-1 adrenergic receptor (Homo sapiens, UniProt P08588). In words: Displacement of [125I]Iodocyanopindolol from human adrenergic beta1 receptor expressed in insect sf9 cells by scintillation counting. A general note: Loss of bound radioactivity is the signal in a displacement assay; it reports binding, not function.
Target sequence in this assay (P08588 whole entry): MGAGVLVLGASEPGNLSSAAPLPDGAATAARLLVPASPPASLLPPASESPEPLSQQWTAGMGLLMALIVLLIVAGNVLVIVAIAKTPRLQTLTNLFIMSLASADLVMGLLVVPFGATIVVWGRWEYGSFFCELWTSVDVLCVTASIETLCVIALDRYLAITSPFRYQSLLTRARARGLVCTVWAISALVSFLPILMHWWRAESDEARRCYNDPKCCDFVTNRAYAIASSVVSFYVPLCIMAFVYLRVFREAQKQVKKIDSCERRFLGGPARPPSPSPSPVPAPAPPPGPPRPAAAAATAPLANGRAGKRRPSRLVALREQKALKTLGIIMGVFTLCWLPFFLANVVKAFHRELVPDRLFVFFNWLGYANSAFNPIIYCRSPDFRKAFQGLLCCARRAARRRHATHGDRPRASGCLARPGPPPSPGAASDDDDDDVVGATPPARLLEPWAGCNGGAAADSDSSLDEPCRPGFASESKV
The target in data set [7] is T2, Beta-2 adrenergic receptor (Homo sapiens, UniProt P07550). The data set can be described thus: Displacement of [125I]Iodocyanopindolol from human adrenergic beta2 receptor expressed in insect sf9 cells by scintillation counting.
Target sequence in this assay (P07550 whole entry): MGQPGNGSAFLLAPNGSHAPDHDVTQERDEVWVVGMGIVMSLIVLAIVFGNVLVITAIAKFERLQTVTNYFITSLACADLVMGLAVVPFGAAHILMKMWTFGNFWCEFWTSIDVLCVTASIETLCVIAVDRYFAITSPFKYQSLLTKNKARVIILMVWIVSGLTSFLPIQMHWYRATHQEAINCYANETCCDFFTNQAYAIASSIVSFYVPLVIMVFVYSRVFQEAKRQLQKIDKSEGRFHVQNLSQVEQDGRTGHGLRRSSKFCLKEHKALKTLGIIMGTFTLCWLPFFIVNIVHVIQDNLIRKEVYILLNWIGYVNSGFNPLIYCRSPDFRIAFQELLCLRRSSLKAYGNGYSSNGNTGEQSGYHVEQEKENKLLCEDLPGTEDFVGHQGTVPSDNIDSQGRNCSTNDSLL
The target of data set [8] is Beta-3 adrenergic receptor (Rattus norvegicus, UniProt P26255). In words: Agonist activity at rat adrenergic beta3 receptor expressed in DHB-11 CHO cells assessed as cAMP accumulation after 20 mins by scintillation proximity assay. It counts as functional, cell-based. (cAMP levels reflect the balance of adenylyl cyclase and phosphodiesterase activity.)
Chain of Beta-3 adrenergic receptor (Rattus norvegicus, UniProt P26255) (P26255 whole entry): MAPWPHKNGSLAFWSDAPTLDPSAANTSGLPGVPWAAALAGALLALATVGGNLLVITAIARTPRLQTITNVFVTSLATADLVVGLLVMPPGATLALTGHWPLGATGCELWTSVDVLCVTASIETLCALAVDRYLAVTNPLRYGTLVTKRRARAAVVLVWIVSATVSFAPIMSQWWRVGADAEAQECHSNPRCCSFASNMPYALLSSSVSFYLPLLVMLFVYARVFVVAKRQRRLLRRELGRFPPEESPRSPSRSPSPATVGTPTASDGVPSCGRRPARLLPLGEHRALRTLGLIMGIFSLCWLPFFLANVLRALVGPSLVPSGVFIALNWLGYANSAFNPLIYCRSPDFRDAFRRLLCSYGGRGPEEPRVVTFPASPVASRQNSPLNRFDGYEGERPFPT
In data set [9] the target is T3, Beta-3 adrenergic receptor (Homo sapiens, UniProt P13945). The data set can be described thus: Agonist activity at human adrenergic beta3 receptor expressed in DHB-11 CHO cells assessed as cAMP accumulation after 20 mins by scintillation proximity assay. It counts as functional, cell-based.
Target sequence in this assay (P13945 whole entry): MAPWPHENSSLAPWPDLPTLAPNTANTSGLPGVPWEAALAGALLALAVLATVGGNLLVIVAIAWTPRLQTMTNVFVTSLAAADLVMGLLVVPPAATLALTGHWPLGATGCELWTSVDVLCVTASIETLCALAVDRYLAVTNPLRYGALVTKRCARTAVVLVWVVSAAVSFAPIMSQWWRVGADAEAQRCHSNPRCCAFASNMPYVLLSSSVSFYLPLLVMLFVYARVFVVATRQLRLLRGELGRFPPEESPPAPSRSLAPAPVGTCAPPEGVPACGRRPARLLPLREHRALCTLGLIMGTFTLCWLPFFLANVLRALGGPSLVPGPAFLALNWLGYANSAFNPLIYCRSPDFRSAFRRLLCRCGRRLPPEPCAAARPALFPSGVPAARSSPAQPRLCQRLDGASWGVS
Data set [10] concerns the target T1, Beta-1 adrenergic receptor. The data set can be described thus: Agonist activity at human adrenergic beta1 receptor expressed in DHB-11 CHO cells assessed as cAMP accumulation after 20 mins by scintillation proximity assay. The format is functional, cell-based.
Target sequence in this assay (P08588 whole entry): as the sequence (P08588 whole entry) above
Data set [11] deals with T2, Beta-2 adrenergic receptor. The data set can be described thus: Agonist activity at human adrenergic beta2 receptor expressed in DHB-11 CHO cells assessed as cAMP accumulation after 20 mins by scintillation proximity assay. It counts as functional, cell-based.
Target sequence in this assay (P07550 whole entry): as the sequence (P07550 whole entry) above
The target of data set [12] is T1, Beta-1 adrenergic receptor. In words: Agonist activity at human adrenergic beta1 receptor expressed in DHB-11 CHO cells assessed as cAMP accumulation after 20 mins by scintillation proximity assay relative to isoproterenol. The format is functional, cell-based. In short, it runs like this: (§2)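 Whole-cell functional assay in transfected CHO cells expressing the human receptor, read as stimulated cAMP accumulation. Values are reported as the geometric mean ± standard deviation, with the number of runs (n) given.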
Target sequence in this assay (P08588 whole entry, looked up): as the sequence (P08588 whole entry) above

Data set [13] concerns Rattus norvegicus. The data set can be described thus: Antiobesity activity in Long-Evans rat assessed as increase in lipid utilization at 10 mg/kg, po measured after 4 hrs by indirect calorimetry analysis relative to control. It counts as functional, organism-based. Also on record: dose 10 mg/kg. The procedure, abridged:
(§3)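 Male Long–Evans rats with diet-induced obesity on a caloric dense diet received single oral doses of 3 or 10 mg/kg, with vehicle-treated rats as controls. Respiratory quotient (lipid utilization) and energy expenditure were followed by indirect calorimetry for about 4 h. Groups were compared by ANOVA with SNK post hoc test, p < 0.05.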

Data set [14] deals with Rattus norvegicus. The data set can be described thus: Antiobesity activity in po dosed Long-Evans rat assessed as increase in lipid utilization measured after 4 hrs by indirect calorimetry analysis relative to control. It counts as functional, organism-based. In short, it runs like this:
as §3

The test system of data set [15] is Rattus norvegicus. The data set can be described thus: Antiobesity activity in po dosed Long-Evans rat assessed as increase in energy expenditure measured after 4 hrs by indirect calorimetry analysis relative to control. It counts as functional, organism-based. In short, it runs like this: as §3
Data set [16] has as its system Rattus norvegicus. In words: Antiobesity activity in Long-Evans rat assessed as decrease in respiratory quotient at 3 to 10 mg/kg, po measured after 4 hrs by indirect calorimetry analysis relative to control. It counts as functional, organism-based. The procedure, abridged: as §3
Data set [17] deals with T3, Beta-3 adrenergic receptor. In words: Agonist activity at human adrenergic beta3 receptor expressed in DHB-11 CHO cells assessed as cAMP accumulation after 20 mins by scintillation proximity assay relative to isoproterenol. The format is functional, cell-based.
Target sequence in this assay (P13945 whole entry, looked up): as the sequence (P13945 whole entry) above
Data set [18] has as its target Beta-3 adrenergic receptor (Rattus norvegicus) (UniProt P26255). In words: Agonist activity at rat adrenergic beta3 receptor expressed in DHB-11 CHO cells assessed as cAMP accumulation after 20 mins by scintillation proximity assay relative to isoproterenol. The format is functional, cell-based.
In data set [19] the target is T2, Beta-2 adrenergic receptor. In words: Agonist activity at human adrenergic beta2 receptor expressed in DHB-11 CHO cells assessed as cAMP accumulation after 20 mins by scintillation proximity assay relative to isoproterenol. The format is functional, cell-based. In short, it runs like this: as §2
Target sequence in this assay (P07550 whole entry, looked up): as the sequence (P07550 whole entry) above

Chain of Beta-3 adrenergic receptor (Rattus norvegicus) (P26255 whole entry): as the sequence (P26255 whole entry) above

For orientation: Tmax means the time from dosing to the highest level. In the case of `CC(C)(Cc1ccc(Oc2ccc(C(N)=O)cn2)cc1)NC[C@H](O)COc1cccc2[nH]c3ccccc3c12` [LY377604], the Tmax in data set [1] amounted to 2 h. Also, in data set [2], the half-life is 9 h. In addition, the Activity in the data set filed under Homo sapiens [3] was determined as 5.5 mmHg; in the data set listed under Homo sapiens [4], 4.2 mmHg; in the data set filed under Homo sapiens [5], 10.5 bpm.
The term Ki denotes the dissociation constant of the complex between target and ligand, obtained from inhibition or displacement. As to `CC(C)(Cc1ccc(Oc2ccc(C(N)=O)cn2)cc1)NC[C@H](O)COc1cccc2[nH]c3ccccc3c12` [listing 1 of 3 here], the Ki in data set [6] was 0.023 nM; in data set [7], 0.012 nM.
Broadly, the EC50 is the concentration at which the effect is half-maximal. As for `CC(C)(Cc1ccc(Oc2ccc(C(N)=O)cn2)cc1)NC[C@H](O)COc1cccc2[nH]c3ccccc3c12` [listing 2 of 3 here], the EC50 was 5 nM in data set [8], 2.4 nM in [9], greater than 3160 nM in data set [10] and greater than 3160 nM in data set [11].
One may read the Emax as the maximal effect, on the per cent scale that the assay sets. Turning to `CC(C)(Cc1ccc(Oc2ccc(C(N)=O)cn2)cc1)NC[C@H](O)COc1cccc2[nH]c3ccccc3c12` [listing 3 of 3 here], the Emax in data set [12] was less than 10%; in data set [17], 73.8%; in [18], 55.5%; in data set [19], less than 10%. Moreover, the outcome with Rattus norvegicus [13] and in the data set with Rattus norvegicus [16] was Active. The Activity entry with Rattus norvegicus [14] and in the data set on Rattus norvegicus [15] was “Dose-dependent effect” each time.
